Source: PubChem (Broad Institute)
Hits are enriched below; roughly 2.7% of the tested compounds scored in any of these assays.
SIRT5 block – inhibitors of human sirtuin-5 desuccinylase; 330,000 compounds, 1.1% hits; Purified SirT5, succinyl-peptide AMC, trypsin-coupled fluorescence; Q9NXA8; inhibition, % at 15 µM; AID 652115; in the data active means inhibition above about 15%; inconclusive means no clear call, values can overlap the other calls
Target sequence (Q9NXA8 whole entry, looked up): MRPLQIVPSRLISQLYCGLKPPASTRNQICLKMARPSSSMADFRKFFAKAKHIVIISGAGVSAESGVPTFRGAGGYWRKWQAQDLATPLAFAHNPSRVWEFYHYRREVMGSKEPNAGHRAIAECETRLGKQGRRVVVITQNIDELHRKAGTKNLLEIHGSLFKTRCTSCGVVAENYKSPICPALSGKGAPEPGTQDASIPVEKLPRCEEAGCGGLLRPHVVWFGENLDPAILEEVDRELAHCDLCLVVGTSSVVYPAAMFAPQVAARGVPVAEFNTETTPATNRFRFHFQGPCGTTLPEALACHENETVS
MLL AF4-AF9 inh – inhibitors of human MLL-AF4/AF9 interaction; P42568; AlphaScreen, biotin-AF4 peptide binding to FLAG-AF9; inhibition, % at 10 µM; 350,000 compounds, 0.47% hits;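 active means every replicate reaching a set inhibition limit, whatever the replicate mean, cut at about 25% in these data; inconclusive means mean inhibition reaches that limit but some replicates miss it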;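 further: 0% = plate neutral control median and 100% = total signal loss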
DENV2 CPE – protects cells from dengue virus 2 cytopathic effect | DENV2-infected cells, cytopathic effect rescue, plate reader | CPE inhibition, % at 9.99 µM | 350,000 compounds, 1.7% hits | AID 651640; in the data active means CPE inhibition above about 20%, passing the limit was not always enough; inconclusive means no clear call, values can overlap the other calls; tested in BHK-21 cells;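 further: 0% = median of neutral control wells and 100% = median of positive control wells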
S100A4 inh HTS – inhibitors of human S100A4 binding to myosin IIA peptide | P26447 | S100A4/TAMRA-MyoIIA peptide fluorescence polarization | inhibition, % at 10.7 µM | 360,000 compounds, 0.14% hits | AID 652163;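 active means mean inhibition of at least 70% across replicates, with every replicate also reaching that level; inconclusive means mean inhibition reaches 70% but some replicates fall short; inactive means mean inhibition below 70%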
Target sequence (P26447 whole entry, looked up): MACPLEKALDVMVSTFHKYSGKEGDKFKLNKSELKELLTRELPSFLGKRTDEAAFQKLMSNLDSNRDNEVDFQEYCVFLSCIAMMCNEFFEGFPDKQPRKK
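Test system – S100A4 monomer (human) · Compound – single-point compound testing · Schedule – 5 min incubation before reading · Probe or stimulus – TAMRA-labelled myosin IIA heavy-chain peptide probe, 5 nM · Benchmarks – neutral control DMSO, positive control TFP · Medium – Calcium-containing HEPES buffer, pH 7.2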
CaV13 ICDI inh – Primary screen for inhibitors of IQ motif and Ca2+-dependent inactivation inhibitor domain binding in CACNA1D, Förster resonance energy transfer in living cells, … | inhibition, % at 12.3 µM | 340,000 compounds, 0.098% hits | HEK cells, CFP/YFP FRET ICDI-IQ, plate reader, 10 min; percent FRET-ratio fall versus neutral wells;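 active means mean replicate inhibition of at least 30% and at least 1% of replicates passing that level; inconclusive means only one of the two criteria is met; inactive means neither criterion is met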;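 further: 0% = median of the neutral control wells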
Active calls of the source: *; ! = a repeat was not active.

For O=C1NC[C@H](Cc2ccccc2)N(CC2CCN(CCCCc3ccccc3)CC2)C1=O the results were SIRT5 block -1.9, MLL AF4-AF9 inh 2.3, DENV2 CPE 35.2*, S100A4 inh HTS -3.4 and CaV13 ICDI inh -2.4.
For C[C@H](O)C#Cc1ccc2c(c1)O[C@@H](CN(C)Cc1ccccc1)[C@H](C)CN([C@@H](C)CO)S2(=O)=O the results were SIRT5 block 3.7, MLL AF4-AF9 inh 3.5, DENV2 CPE -8.4 and S100A4 inh HTS -0.4.
Screening C[C@H](CO)N1C[C@H](C)[C@@H](CN(C)S(=O)(=O)c2ccc(F)cc2)Oc2c(NC(=O)NC3CCCCC3)cccc2C1=O returned SIRT5 block 0.4, MLL AF4-AF9 inh 49.0*!, DENV2 CPE inconclusive, S100A4 inh HTS 5.0 and CaV13 ICDI inh -9.4.
Cc1cc(=O)oc2c(C)c(OC(C)C(=O)NC(Cc3c[nH]c4ccc(O)cc34)C(=O)O)ccc12 (configuration not stated) was read as SIRT5 block -0.2, MLL AF4-AF9 inh 0.1, DENV2 CPE 76.8* and S100A4 inh HTS 4.0.
Screening Cc1cc(OCC(O)CNC(C)c2ccccc2)ccc1C(C)C (configuration not stated) returned SIRT5 block -0.1, MLL AF4-AF9 inh 6.4, DENV2 CPE 39.2*, S100A4 inh HTS -5.1 and CaV13 ICDI inh -3.6.
Screening C[C@@H]1CCCCO[C@H](CN(C)C(=O)Nc2ccc(C(F)(F)F)cc2)[C@H](C)CN([C@@H](C)CO)C(=O)c2cc(NC(=O)Nc3ccc(C(F)(F)F)cc3)ccc2O1 returned DENV2 CPE 29.6*.
For N#CCCN(C(=O)COC(=O)c1ccc(S(=O)(=O)N2CCOCC2)cc1)c1ccccc1 the results were SIRT5 block -2.5, MLL AF4-AF9 inh -1.7, DENV2 CPE 2.1, S100A4 inh HTS -7.0 and CaV13 ICDI inh -4.0.
Screening O=C(O)C[C@H]1CC[C@@H](NC(=O)CCN2CCCCC2)[C@H](CO)O1 returned SIRT5 block -1.3, MLL AF4-AF9 inh -3.2, DENV2 CPE 7.8 and S100A4 inh HTS 3.9.
For CC(=O)Nc1cccc(/C(C)=N/NC(=O)c2cccc(S(=O)(=O)N3CCCC3)c2)c1 the results were MLL AF4-AF9 inh -0.9, DENV2 CPE 25.0*, S100A4 inh HTS -0.6 and CaV13 ICDI inh -10.8.
`COc1ccc(-c2oc(=O)c3cc(OC)c(OC)cc3c2/C=C/c2ccc([N+](=O)[O-])cc2)cc1` gave SIRT5 block -7.4, MLL AF4-AF9 inh 8.9, S100A4 inh HTS -3.2 and CaV13 ICDI inh -10.8.
COc1ccc2c3c([nH]c2c1)[C@@H](CO)N(C(=O)C1CCCC1)CC31CN(C(=O)c2ccncc2)C1 was read as SIRT5 block 1.4, MLL AF4-AF9 inh 1.5, DENV2 CPE -4.8 and S100A4 inh HTS 0.7.
Screening COc1cc(NC(=O)CSc2c3c(nc4ccccc24)CCC3)cc(OC)c1OC returned SIRT5 block 3.1, MLL AF4-AF9 inh -1.6, DENV2 CPE 70.4*, S100A4 inh HTS 1.6 and CaV13 ICDI inh -2.4.
For O=[N+]([O-])c1ccccc1/C=C\C=N\N1CCN(c2ccccc2)CC1 the results were SIRT5 block 0.4, MLL AF4-AF9 inh 42.1*, DENV2 CPE -3.1, S100A4 inh HTS 0.3 and CaV13 ICDI inh -5.4.
COc1ccc(NC(=O)Nc2ccc3c(c2)CC(=O)N([C@H](C)CO)C[C@H](C)[C@@H](CN(C)C(=O)Nc2ccc(OC)cc2)O3)cc1 was read as SIRT5 block 1.8, MLL AF4-AF9 inh 3.2, DENV2 CPE 3.3 and S100A4 inh HTS 9.3.
For C[C@@H](CN1C2=NC[C@H](Cc3ccccc3)N2C[C@H]1Cc1ccc(O)cc1)NC(=O)CCC1CCCCC1 the results were SIRT5 block -0.5, MLL AF4-AF9 inh 10.0, DENV2 CPE 40.8*, S100A4 inh HTS -1.0 and CaV13 ICDI inh -9.8.
C[C@H](CO)N1C[C@H](C)[C@@H](CN(C)C(=O)C2CCC2)Oc2cc(-c3cncnc3)ccc2S1(=O)=O was read as SIRT5 block 5.3, MLL AF4-AF9 inh -0.2, DENV2 CPE 28.7* and S100A4 inh HTS 43.1.
COc1ccc(S(=O)(=O)Nc2ccc3c(c2)CC(=O)N([C@H](C)CO)C[C@H](C)[C@@H](CN(C)Cc2ccccc2)O3)cc1 was read as SIRT5 block 4.6, MLL AF4-AF9 inh 9.9, DENV2 CPE 13.3 and S100A4 inh HTS -5.4.
Screening COc1ccc(CCNC(=O)c2c(C)nn(CC(C)C)c2Cl)cc1OC returned SIRT5 block -0.3, MLL AF4-AF9 inh -0.7, DENV2 CPE 95.3*, S100A4 inh HTS -3.3 and CaV13 ICDI inh -4.3.
Screening COc1cc(OC)cc(-c2c(-c3cccs3)c3cc(-c4ccn[nH]4)ccc3n2C)c1 returned SIRT5 block 2.9, MLL AF4-AF9 inh 5.7, DENV2 CPE 32.6*, S100A4 inh HTS -5.2 and CaV13 ICDI inh -9.1.
CC(C)NC(=O)NCC[C@@H]1CC[C@H](NS(=O)(=O)c2ccccc2)[C@@H](CO)O1 was read as SIRT5 block 0.4, MLL AF4-AF9 inh 8.3, DENV2 CPE -2.0 and S100A4 inh HTS 3.4.
Screening CN(C)CCCn1c(SCC(=O)Nc2nc(-c3cccc(Br)c3)cs2)nc2ccccc2c1=O returned SIRT5 block 3.8, MLL AF4-AF9 inh 35.2*, DENV2 CPE 2.8, S100A4 inh HTS 6.8 and CaV13 ICDI inh -16.1.
`Cc1ccc2c(nc3s/c(=C\c4ccc(-c5ccccc5C(=O)O)o4)c(=O)n32)c1C` gave SIRT5 block 10.1, MLL AF4-AF9 inh -1.4, DENV2 CPE -2.4, S100A4 inh HTS 84.5* and CaV13 ICDI inh -35.1.
Screening COC(=O)C1=C(C)Nc2c(c(=O)n(C)c(=O)n2C)C1c1cccc(O)c1 (configuration not stated) returned SIRT5 block 20.3*, MLL AF4-AF9 inh 5.7, DENV2 CPE -2.8, S100A4 inh HTS -3.7 and CaV13 ICDI inh -6.0.
For CC(C)c1cn(CC[C@@H]2CC[C@H](NC(=O)C3CC3)[C@H](CO)O2)nn1 the results were SIRT5 block 3.1, MLL AF4-AF9 inh 0.1, DENV2 CPE 9.1 and S100A4 inh HTS -2.7.
For O=C(O)C1CCCN1C(=O)c1cccc(Cl)c1 (configuration not stated) the results were MLL AF4-AF9 inh 1.1, DENV2 CPE 18.2, S100A4 inh HTS -4.2 and CaV13 ICDI inh -12.0.
Screening CCCCNC(=O)C1(C)CCN1C(=O)c1ccccc1Br (configuration not stated) returned SIRT5 block -22.1, MLL AF4-AF9 inh 0.1, DENV2 CPE inconclusive, S100A4 inh HTS inconclusive and CaV13 ICDI inh -5.7.
